Source: ChEMBL document CHEMBL1139595, “Inhibition of IKK-2 by 2-[(aminocarbonyl)amino]-5-acetylenyl-3-thiophenecarboxamides” (Bioorg Med Chem Lett, 2005)

Experiments:
[1] = molecular target: T1, Inhibitor of nuclear factor kappa-B kinase subunit beta (Homo sapiens, UniProt O14920); assay: Inhibitory concentration against human recombinant I-kappa-B-kinase 2 from 3 experiments
T1 sequence (O14920 whole entry): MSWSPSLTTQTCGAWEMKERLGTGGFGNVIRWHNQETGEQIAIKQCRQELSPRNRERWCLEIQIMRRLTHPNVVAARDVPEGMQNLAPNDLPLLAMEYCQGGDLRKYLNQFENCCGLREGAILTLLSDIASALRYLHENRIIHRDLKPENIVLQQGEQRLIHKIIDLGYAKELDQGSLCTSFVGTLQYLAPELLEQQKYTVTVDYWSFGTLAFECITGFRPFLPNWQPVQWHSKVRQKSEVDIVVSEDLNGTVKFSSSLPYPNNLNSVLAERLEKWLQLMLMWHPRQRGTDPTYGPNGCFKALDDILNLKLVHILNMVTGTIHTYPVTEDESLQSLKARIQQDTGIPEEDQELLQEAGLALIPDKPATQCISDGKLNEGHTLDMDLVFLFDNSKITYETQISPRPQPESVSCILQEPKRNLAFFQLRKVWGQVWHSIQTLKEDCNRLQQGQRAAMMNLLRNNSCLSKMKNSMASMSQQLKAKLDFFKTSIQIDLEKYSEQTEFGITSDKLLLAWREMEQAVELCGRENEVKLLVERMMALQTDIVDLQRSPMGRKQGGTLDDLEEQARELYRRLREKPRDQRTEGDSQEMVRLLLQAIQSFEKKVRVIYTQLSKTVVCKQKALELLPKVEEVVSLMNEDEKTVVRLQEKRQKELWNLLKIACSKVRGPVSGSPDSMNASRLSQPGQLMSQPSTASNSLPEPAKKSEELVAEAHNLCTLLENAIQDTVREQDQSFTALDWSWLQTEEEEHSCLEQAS

[2] = Inhibitory concentration against interleukin-8 production in rheumatoid arthritis-derived synovial fibroblasts (RASFs) from 2 experiments; type: functional; conditions: Homo sapiens
Method in brief: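 Primary RASF from knee synovectomy tissue, grown in DMEM high glucose with 15% bovine serum and gentamicin. 1.5×10^4 cells/well attached overnight, moved to DMEM with 1% serum. Pre-treated 1 h with a seven-point dose series in 0.2% Me₂SO, then stimulated overnight with 1 ng/mL IL-1β. IL-8 in supernatant measured by ELISA; IC50 from curve.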

[3] = molecular target: T2, Inhibitor of nuclear factor kappa-B kinase subunit beta (Homo sapiens) (UniProt O14920); assay: Ratio of inhibitory concentration of rheumatoid arthritis-derived synovial fibroblasts to human recombinant I-kappa-B-kinase 2; type: functional
T2 sequence (whole entry): T1 sequence (O14920 whole entry)

[4] = Lethal concentration towards rheumatoid arthritis-derived synovial fibroblasts using Alamar Blue reagent; type: functional; conditions: Homo sapiens; read-out: LC50 (the source's name)
Method in brief: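 Primary RASF from knee synovectomy tissue, cultured in DMEM high glucose with 15% bovine serum; 1.5×10^4 cells/well in 1% serum, pre-treated 1 h with seven-point inhibitor doses in 0.2% Me2SO, then stimulated overnight with 1 ng/mL IL-1β. After removing the supernatant, Alamar Blue added, 2.5 h at 37 °C, 5% CO2; fluorescence read, LC50 derived.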

| IC50 [1] [nM] | Structure (SMILES) | IC50 [2] [nM] | Ratio [3] | CC50 [4] [nM] |
| --- | --- | --- | --- | --- |
| 620 | NC(=O)Nc1sc(C#Cc2ccccc2F)cc1C(N)=O |  |  |  |
| 964 | CC(=O)Nc1cccc(C#Cc2cc(C(N)=O)c(NC(N)=O)s2)c1 |  |  |  |
| 704 | NC(=O)Nc1sc(C#Cc2cccc(NC(=O)c3ccccc3)c2)cc1C(N)=O |  |  |  |
| 557 | NC(=O)Nc1sc(C#Cc2cccc(NC(=O)c3cccnc3)c2)cc1C(N)=O |  |  |  |
| 1010 | NC(=O)Nc1sc(C#Cc2ccccc2Cl)cc1C(N)=O |  |  |  |
| 709 | NC(=O)Nc1sc(C#Cc2cccc(N)c2)cc1C(N)=O |  |  |  |
| > 20000 | NC(=O)Nc1sc(C#Cc2cccc(NC(=O)c3ccccn3)c2)cc1C(N)=O |  |  |  |
| 4400 | COC(=O)NCCC(=O)Nc1cccc(C#Cc2cc(C(N)=O)c(NC(N)=O)s2)c1 |  |  |  |
| 716 | Cc1ccccc1C#Cc1cc(C(N)=O)c(NC(N)=O)s1 |  |  |  |
| 980 | NC(=O)Nc1sc(C#Cc2cccc(NC(=O)C(F)(F)F)c2)cc1C(N)=O |  |  |  |
| 465 | CCC(O)c1cc(C#Cc2cc(C(N)=O)c(NC(N)=O)s2)cs1 (stereo not drawn) |  |  |  |
| 1850 | NC(=O)Nc1sc(C#Cc2cccc(NC(=O)c3ccncc3)c2)cc1C(N)=O |  |  |  |
| 1880 | CN(C)CC(=O)Nc1cccc(C#Cc2cc(C(N)=O)c(NC(N)=O)s2)c1 |  |  |  |
| 563 | CC(C)C(O)c1cc(C#Cc2cc(C(N)=O)c(NC(N)=O)s2)cs1 (stereo not drawn) |  |  |  |

| Structure (SMILES) | IC50 [1] [nM] | IC50 [2] [nM] | Ratio [3] | CC50 [4] [nM] |
| --- | --- | --- | --- | --- |
| NC(=O)Nc1sc(C#Cc2cccc(F)c2)cc1C(N)=O | 331 | 1650 | 5 | > 30000 |
| NC(=O)Nc1sc(C#CC2CC2)cc1C(N)=O | 273 | 3060 | 11 | > 30000 |
| NC(=O)Nc1sc(C#Cc2csc(CO)c2)cc1C(N)=O | 195 | 1130 | 5.8 | > 30000 |
| N#Cc1cc(C#Cc2cc(C(N)=O)c(NC(N)=O)s2)cs1 | 333 | 832 | 2.5 | > 30000 |
| NC(=O)Nc1sc(C#Cc2ccsc2)cc1C(N)=O | 420 | 1180 | 2.8 | > 30000 |
| NC(=O)Nc1sc(C#Cc2cccc(O)c2)cc1C(N)=O | 303 | 576 | 1.9 | 2720 |
| CS(=O)(=O)Nc1cccc(C#Cc2cc(C(N)=O)c(NC(N)=O)s2)c1 | 454 | 12900 | 28 | > 30000 |
| NC(=O)c1sc(-c2ccsc2)cc1N | 11200 |  |  |  |
